T1: TNKS(5ARC) (human, UniProt O95271 173-961)
T1 sequence (looked up): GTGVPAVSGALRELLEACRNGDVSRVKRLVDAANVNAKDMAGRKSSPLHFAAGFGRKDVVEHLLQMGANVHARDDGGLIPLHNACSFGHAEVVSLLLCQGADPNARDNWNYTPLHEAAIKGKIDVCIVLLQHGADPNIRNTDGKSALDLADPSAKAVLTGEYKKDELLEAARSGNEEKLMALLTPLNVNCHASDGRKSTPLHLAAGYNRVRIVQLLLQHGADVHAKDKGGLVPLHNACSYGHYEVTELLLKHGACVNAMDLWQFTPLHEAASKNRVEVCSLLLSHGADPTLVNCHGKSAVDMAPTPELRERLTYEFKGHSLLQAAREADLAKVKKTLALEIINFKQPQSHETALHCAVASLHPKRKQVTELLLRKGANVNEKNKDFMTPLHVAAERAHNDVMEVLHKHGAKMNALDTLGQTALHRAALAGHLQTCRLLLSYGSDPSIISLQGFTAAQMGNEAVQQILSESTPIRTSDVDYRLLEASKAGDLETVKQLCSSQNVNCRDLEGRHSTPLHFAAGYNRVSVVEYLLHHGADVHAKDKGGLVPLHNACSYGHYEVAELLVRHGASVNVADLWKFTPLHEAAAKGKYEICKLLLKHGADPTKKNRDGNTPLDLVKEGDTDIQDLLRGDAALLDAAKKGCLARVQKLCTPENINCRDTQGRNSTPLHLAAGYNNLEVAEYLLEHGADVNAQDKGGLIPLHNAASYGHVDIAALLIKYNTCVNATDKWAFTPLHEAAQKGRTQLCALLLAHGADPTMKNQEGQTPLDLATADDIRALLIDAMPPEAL

T2: Full-length mouse tankyrase-1 (mouse, UniProt Q6PFX9 1-1320)
T2 sequence (looked up): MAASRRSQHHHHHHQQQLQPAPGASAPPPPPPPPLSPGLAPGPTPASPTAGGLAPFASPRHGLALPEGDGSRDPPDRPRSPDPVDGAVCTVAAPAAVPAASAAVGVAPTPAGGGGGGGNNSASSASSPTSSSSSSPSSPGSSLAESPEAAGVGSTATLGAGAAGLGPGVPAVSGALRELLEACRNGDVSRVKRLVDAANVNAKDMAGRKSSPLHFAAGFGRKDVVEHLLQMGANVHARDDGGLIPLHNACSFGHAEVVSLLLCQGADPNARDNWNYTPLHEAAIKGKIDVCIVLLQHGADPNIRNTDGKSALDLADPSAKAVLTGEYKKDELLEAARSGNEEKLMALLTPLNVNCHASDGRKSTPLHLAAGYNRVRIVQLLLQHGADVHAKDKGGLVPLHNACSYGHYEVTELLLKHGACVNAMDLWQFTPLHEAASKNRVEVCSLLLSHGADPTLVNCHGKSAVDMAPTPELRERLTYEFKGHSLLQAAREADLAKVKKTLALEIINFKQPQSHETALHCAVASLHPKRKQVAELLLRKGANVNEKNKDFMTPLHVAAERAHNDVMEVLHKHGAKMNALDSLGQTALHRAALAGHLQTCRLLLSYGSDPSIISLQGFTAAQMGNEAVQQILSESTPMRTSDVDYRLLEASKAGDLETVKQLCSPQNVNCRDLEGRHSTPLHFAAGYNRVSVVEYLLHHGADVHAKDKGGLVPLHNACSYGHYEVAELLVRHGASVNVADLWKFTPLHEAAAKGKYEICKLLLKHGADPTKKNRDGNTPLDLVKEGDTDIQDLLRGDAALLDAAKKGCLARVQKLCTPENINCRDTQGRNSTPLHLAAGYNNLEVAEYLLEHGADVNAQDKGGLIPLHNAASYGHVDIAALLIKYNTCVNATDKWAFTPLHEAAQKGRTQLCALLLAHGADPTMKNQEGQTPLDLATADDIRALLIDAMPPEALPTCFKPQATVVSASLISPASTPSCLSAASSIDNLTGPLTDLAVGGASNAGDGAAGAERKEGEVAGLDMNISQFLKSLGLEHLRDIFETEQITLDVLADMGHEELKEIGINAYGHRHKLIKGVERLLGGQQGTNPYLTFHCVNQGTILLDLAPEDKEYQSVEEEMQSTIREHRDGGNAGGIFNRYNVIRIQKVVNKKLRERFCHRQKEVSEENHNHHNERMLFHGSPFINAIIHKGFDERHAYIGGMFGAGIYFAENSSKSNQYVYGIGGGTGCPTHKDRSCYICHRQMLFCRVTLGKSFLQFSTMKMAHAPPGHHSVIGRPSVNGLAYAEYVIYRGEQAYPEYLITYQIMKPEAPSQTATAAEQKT


What was measured:
[1] = system: full-length RNF146 or RNF146(RING-WWE); experiment: E2~Ub/lysine reactivity assay with UbcH5; type: biochemical, human; settings: ligand added to full-length RNF146 or RING-WWE fragment, not RING-only construct
Procedure, shortened: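 Mouse RNF146(RING-WWE) (residues 30–183), made from a GST-tagged construct with TEV cleavage, or His6-T7-tagged full-length RNF146. UbcH5~Ub was charged by wheat E1 (1.5 μM) with 100 μM E2, 200 μM K0 Ub, 2.5 mM MgCl2 and 2 mM ATP in PBS at 37 °C for 30 min, then SEC-purified. Final: 25 μM E2, 4 or 8 μM E3, ± iso-ADPr. Started with 40 mM L-lysine at 35 °C; sampled 1–15 min; non-reducing SDS-PAGE, Coomassie/Oriole stain.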

TNKS(5ARC) [2] = target: T1, TNKS(5ARC); experiment: pull-down
[3] = target: T2, Full-length mouse tankyrase-1; experiment: pull-down
TNKS(5ARC) [4] = target: T1, TNKS(5ARC); experiment: SEC-MALS

| binding result (TNKS(5ARC) [2]) | Molecule | also measured |
| --- | --- | --- |
| binds | GST-RNF146 (full-length, wt) (natural protein, human, UniProt Q9NTX7-2 1-358, looked up) MAGCGEIDHSINMLPTNRKANESCSNTAPSLTVPECAICLQTCVHPVSLPCKHVFCYLCVKGASWLGKRCALCRQEIPEDFLDKPTLLSPEELKAASRGNGEYAWYYEGRNGWWQYDERTSRELEDAFSKGKKNTEMLIAGFLYVADLENMVQYRRNEHGRRRKIKRDIIDIPKKGVAGLRLDCDANTVNLARESSADGADSVSAQSGASVQPLVSSVRPLTSVDGQLTSPATPSPDASTSLEDSFAHLQLSGDNTAERSHRGEGEEDHESPSSGRVPAPDTSIEETESDASSDSEDVSAVVAQHSLTQQRLLVSNANQTVPDRSDRSGTDRSVAGGGTVSVSVRSRRPDGQCTVTEV | – |
| binds | GST-RNF146 G199V (natural protein, human, UniProt Q9NTX7-2 1-358, looked up) MAGCGEIDHSINMLPTNRKANESCSNTAPSLTVPECAICLQTCVHPVSLPCKHVFCYLCVKGASWLGKRCALCRQEIPEDFLDKPTLLSPEELKAASRGNGEYAWYYEGRNGWWQYDERTSRELEDAFSKGKKNTEMLIAGFLYVADLENMVQYRRNEHGRRRKIKRDIIDIPKKGVAGLRLDCDANTVNLARESSADVADSVSAQSGASVQPLVSSVRPLTSVDGQLTSPATPSPDASTSLEDSFAHLQLSGDNTAERSHRGEGEEDHESPSSGRVPAPDTSIEETESDASSDSEDVSAVVAQHSLTQQRLLVSNANQTVPDRSDRSGTDRSVAGGGTVSVSVRSRRPDGQCTVTEV | – |

The remaining lines, values behind:

| Molecule | binding result (TNKS(5ARC) [2]) | also measured |
| --- | --- | --- |
| poly(ADP-ribose) [PAR] | – | activation of Ub transfer from UbcH5~Ub to lysine [1]: robust activation |
| GST-RNF146(1–205) (domain or fragment, human, UniProt Q9NTX7-2 1-205, looked up) MAGCGEIDHSINMLPTNRKANESCSNTAPSLTVPECAICLQTCVHPVSLPCKHVFCYLCVKGASWLGKRCALCRQEIPEDFLDKPTLLSPEELKAASRGNGEYAWYYEGRNGWWQYDERTSRELEDAFSKGKKNTEMLIAGFLYVADLENMVQYRRNEHGRRRKIKRDIIDIPKKGVAGLRLDCDANTVNLARESSADGADSVSA | binds | – |
| GST-RNF146 G337V/G338V (natural protein, human, UniProt Q9NTX7-2 1-358, looked up) MAGCGEIDHSINMLPTNRKANESCSNTAPSLTVPECAICLQTCVHPVSLPCKHVFCYLCVKGASWLGKRCALCRQEIPEDFLDKPTLLSPEELKAASRGNGEYAWYYEGRNGWWQYDERTSRELEDAFSKGKKNTEMLIAGFLYVADLENMVQYRRNEHGRRRKIKRDIIDIPKKGVAGLRLDCDANTVNLARESSADGADSVSAQSGASVQPLVSSVRPLTSVDGQLTSPATPSPDASTSLEDSFAHLQLSGDNTAERSHRGEGEEDHESPSSGRVPAPDTSIEETESDASSDSEDVSAVVAQHSLTQQRLLVSNANQTVPDRSDRSGTDRSVAGVVTVSVSVRSRRPDGQCTVTEV | binds | – |
| GST-RNF146-R163A (natural protein, human, UniProt Q9NTX7-2 1-358, looked up) MAGCGEIDHSINMLPTNRKANESCSNTAPSLTVPECAICLQTCVHPVSLPCKHVFCYLCVKGASWLGKRCALCRQEIPEDFLDKPTLLSPEELKAASRGNGEYAWYYEGRNGWWQYDERTSRELEDAFSKGKKNTEMLIAGFLYVADLENMVQYRRNEHGRRAKIKRDIIDIPKKGVAGLRLDCDANTVNLARESSADGADSVSAQSGASVQPLVSSVRPLTSVDGQLTSPATPSPDASTSLEDSFAHLQLSGDNTAERSHRGEGEEDHESPSSGRVPAPDTSIEETESDASSDSEDVSAVVAQHSLTQQRLLVSNANQTVPDRSDRSGTDRSVAGGGTVSVSVRSRRPDGQCTVTEV | – | binding result [3]: binds |
| His6-T7-RNF146 (full-length) (natural protein, human, UniProt Q9NTX7-2 1-358, looked up) MAGCGEIDHSINMLPTNRKANESCSNTAPSLTVPECAICLQTCVHPVSLPCKHVFCYLCVKGASWLGKRCALCRQEIPEDFLDKPTLLSPEELKAASRGNGEYAWYYEGRNGWWQYDERTSRELEDAFSKGKKNTEMLIAGFLYVADLENMVQYRRNEHGRRRKIKRDIIDIPKKGVAGLRLDCDANTVNLARESSADGADSVSAQSGASVQPLVSSVRPLTSVDGQLTSPATPSPDASTSLEDSFAHLQLSGDNTAERSHRGEGEEDHESPSSGRVPAPDTSIEETESDASSDSEDVSAVVAQHSLTQQRLLVSNANQTVPDRSDRSGTDRSVAGGGTVSVSVRSRRPDGQCTVTEV | – | binding result (TNKS(5ARC) [4]): binds |

Source: publication PMC4289021 (Nature, 2014)
